According to ChEMBL document CHEMBL1147212, “Quinone reductase induction activity of methoxylated analogues of resveratrol” (2007):
Activity calls are given as the source filed them. The calls are words filed in the database; no cut-off is given here.

Tests used:
[1] = Cytotoxicity against mouse Hepa 1c1c7 cells assessed as cell viability at 12.5 uM after 24 hrs by MTT assay; format: functional; settings: Hepa-1c1c7, 24 h, read-out: Activity
How it was run: (§1)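 Hepa 1c1c7 murine hepatoma cells exposed for 24 h to compound from DMSO stock, serially diluted to final […], with DMSO ≤1% final. MTT then added for 3 h, cells lysed, and formazan read at 590 nm. Blank-subtracted absorbance expressed as % of untreated control wells. Mean of at least three independent determinations.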

Hepa 1c1c7 [2] = experiment: Induction of quinone reductase activity in mouse Hepa 1c1c7 cells at 12.5 uM after 24 hrs relative to control; format: cell-based
How it was run: (§2)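 Cells seeded at 10⁴/well and grown 24 h in α-MEM with 10% FCS, 5% CO₂, 37 °C. They were then exposed 24 h to compound (DMSO ≤0.5% final), using the same concentration as the viability test. Lysis used digitonin/EDTA. MTT-coupled menadione reduction mix was added (Tris pH 7.4, FAD, G6P, NADP, G6PDH). Reaction stopped after 5 min with dicoumarol and read at 590 nm. Result is blank-corrected treated/control (0.5% DMSO) ratio, mean ± SD, n = 3. Lines 12-14 used the c1 mutant, which lacks CYP1A1-dependent AHH activity.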

Hepa 1c1c7c1 [3] = experiment: Induction of quinone reductase in mouse mutant Hepa 1c1c7c1 cells at 12.5 uM after 24 hrs relative to control; format: cell-based; how it was run: as §2
[4] = Cytotoxicity against mouse Hepa 1c1c7 cells assessed as cell viability at 6.3 uM after 24 hrs by MTT assay; format: functional; settings: Hepa-1c1c7, 24 h, read-out: Activity; how it was run: as §1
Hepa 1c1c7 [5] = experiment: Induction of quinone reductase activity in mouse Hepa 1c1c7 cells at 6.3 uM after 24 hrs relative to control; format: cell-based; how it was run: as §2
[6] = Cytotoxicity against mouse Hepa 1c1c7 cells assessed as cell viability at 1 uM after 24 hrs by MTT assay; format: functional; settings: Hepa-1c1c7, 24 h, read-out: Activity; how it was run: as §1
Hepa 1c1c7 [7] = experiment: Induction of quinone reductase activity in mouse Hepa 1c1c7 cells at 1 uM after 24 hrs relative to control; format: cell-based; how it was run: as §2
Hepa 1c1c7 [8] = experiment: Induction of quinone reductase activity in mouse Hepa 1c1c7 cells assessed as concentration required to double the enzyme activity; format: cell-based
How it was run: (§3)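 Hepa 1c1c7 wild-type or AHH-deficient c1 mutant cells, 10⁴ per well, grown for 24 h in α-MEM with 10% FCS at 37 °C and 5% CO₂, then exposed to compound from DMSO stock (final DMSO ≤0.5%) for 24 h. Cells were digitonin/EDTA-lysed and given an NADP/G6P-regenerating mix with FAD, MTT and menadione for 5 min. The reaction was stopped with dicoumarol and read at 590 nm; CD is the concentration doubling QR activity versus the DMSO control.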

Hepa 1c1c7c1 [9] = experiment: Induction of quinone reductase activity in mouse mutant Hepa 1c1c7c1 cells assessed as concentration required to double the enzyme activity; format: cell-based; how it was run: as §3
[10] = ABTS radical scavenging activity assessed as trolox equivalent antioxidant capacity; format: functional
How it was run: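 ABTS radical cation diluted in PBS pH 7.4 to absorbance 0.700 (±0.02) at 734 nm, 25 °C. Compound added from ethanol stock. Absorbance decrease read at 1, 3 and 5 min. Percent reduction at 5 min plotted against concentration ([…] as printed); slope divided by Trolox slope gives TEAC. Run at least three times on separate occasions.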

Hepa 1c1c7 [11] = experiment: Induction of quinone reductase activity in mouse Hepa 1c1c7 cells at 25 uM after 24 hrs relative to control; format: cell-based; how it was run: as §2
[12] = Cytotoxicity against mouse Hepa 1c1c7 cells assessed as cell viability at 25 uM after 24 hrs by MTT assay; format: functional; settings: Hepa-1c1c7, 24 h, read-out: Activity; how it was run: as §1
[13] = Cytotoxicity against mouse Hepa 1c1c7 cells assessed as cell viability at 5 uM after 24 hrs by MTT assay; format: functional; settings: Hepa-1c1c7, 24 h, read-out: Activity; how it was run: as §1
Hepa 1c1c7 [14] = experiment: Induction of quinone reductase activity in mouse Hepa 1c1c7 cells at 5 uM after 24 hrs relative to control; format: cell-based; how it was run: as §2

**Q.** Which results are given for `COc1ccc(/C=C/c2ccccc2OC)cc1`?
**A.** viability at 12.5 µM [1]: 58%; Activity (Hepa 1c1c7 [2]): 2.04; fold induction (Hepa 1c1c7c1 [3]): 1.14; viability at 6.3 µM [4]: 73%; Activity (Hepa 1c1c7 [5]): 1.8

**Q.** For `COc1ccc(/C=C/c2ccc(OC)cc2OC)cc1`, which viability at 12.5 µM [1] is on record?
**A.** The viability at 12.5 µM was 58%.

**Q.** What about the Activity (Hepa 1c1c7 [2]) of the same compound?
**A.** The Activity was 1.18.

**Q.** What does the source list for `COc1ccc(/C=C/c2cc(OC)cc(OC)c2)cc1` [TRISMETHOXYRESVERATROL]?
**A.** viability at 1 µM [6]: 94%; Activity (Hepa 1c1c7 [7]): < 1

**Q.** For `COc1ccc(/C=C/c2c(OC)cccc2OC)cc1`, which viability at 12.5 µM [1] is on record?
**A.** The viability at 12.5 µM was 90%.

**Q.** What about the Activity (Hepa 1c1c7 [2]) of the same compound?
**A.** The Activity was 1.92.

**Q.** What about the Activity (Hepa 1c1c7c1 [3]) of the same compound?
**A.** Its Activity is 1.05 µM.

**Q.** With `COc1ccc(/C=C/c2cc(OC)c(OC)c(OC)c2)cc1` as the compound, how does the viability at 1 µM [6] read?
**A.** The viability at 1 µM was 86%.

**Q.** What about the Activity (Hepa 1c1c7 [7]) of the same compound?
**A.** The Activity was < 1.

**Q.** What does the source list for `O=c1cc(-c2ccccc2)oc2ccc3ccccc3c12`?
**A.** Activity (Hepa 1c1c7 [8]): 0.028 µM; Activity (Hepa 1c1c7c1 [9]): inactive

**Q.** Which viability at 12.5 µM [1] does the source give for `Oc1cc(O)cc(/C=C/c2ccccc2)c1` [PINOSYLVIN] here?
**A.** Its viability at 12.5 µM is 61%.

**Q.** And the Activity (Hepa 1c1c7 [2])?
**A.** Its Activity is 1.07.

**Q.** And the Activity [10]?
**A.** The Activity was 2.04.

**Q.** What does the source list for `COc1ccc(/C=C\c2cc(OC)c(OC)c(OC)c2)cc1`?
**A.** viability at 1 µM [6]: 88%; Activity (Hepa 1c1c7 [7]): < 1

**Q.** Which results are given for `COc1ccc(/C=C/c2ccc(OC)c(O)c2)cc1`?
**A.** viability at 12.5 µM [1]: 77%; Activity (Hepa 1c1c7 [2]): 1.33; Activity [10]: 1.29

**Q.** What does the source list for `COc1ccccc1/C=C/c1ccccc1OC`?
**A.** viability at 12.5 µM [1]: 82%; Activity (Hepa 1c1c7 [2]): 1.81; fold induction (Hepa 1c1c7c1 [3]): < 1

**Q.** What does the source list for `C[S+]([O-])CCCCN=C=S` (stereo unspecified)?
**A.** Activity (Hepa 1c1c7 [8]): 0.26 µM; Activity (Hepa 1c1c7c1 [9]): 0.28 µM

**Q.** With `COc1ccc(/C=C\c2cc(OC)cc(OC)c2)cc1` [8Z-3,4',5-TRIMETHOXYSTILBENE] as the compound, how does the viability at 1 µM [6] read?
**A.** Its viability at 1 µM is 82%.

**Q.** What about the Activity (Hepa 1c1c7 [7]) of the same compound?
**A.** The Activity was < 1.

**Q.** For `COc1ccc(/C=C/c2cccc(O)c2)cc1`, which viability at 12.5 µM [1] is on record?
**A.** The viability at 12.5 µM was 81%.

**Q.** What about the Activity (Hepa 1c1c7 [2]) of the same compound?
**A.** Its Activity is 1.08.

**Q.** And the Activity [10]?
**A.** The Activity was 1.11.

**Q.** Which results are given for `COc1ccc(/C=C\c2ccc(OC)cc2OC)cc1`?
**A.** viability at 1 µM [6]: 85%; Activity (Hepa 1c1c7 [7]): < 1

**Q.** For `COc1ccc(/C=C\c2cc(O)cc(O)c2)cc1`, which viability at 12.5 µM [1] is on record?
**A.** The viability at 12.5 µM was 96%.

**Q.** And the Activity (Hepa 1c1c7 [2])?
**A.** The Activity was 1.04.

**Q.** And the Activity [10]?
**A.** Its Activity is 1.86.

**Q.** Which results are given for `COc1ccc(/C=C/c2ccc(OC)cc2)cc1`?
**A.** viability at 12.5 µM [1]: 67%; Activity (Hepa 1c1c7 [2]): 1.14

**Q.** Which results are given for `COc1ccc(/C=C\c2ccc(OC)c(OC)c2)cc1` [7Z-3,4,4'-TRIMETHOXYSTILBENE]?
**A.** viability at 1 µM [6]: 86%; Activity (Hepa 1c1c7 [7]): < 1

**Q.** Which results are given for `COc1ccc(/C=C/c2cc(O)cc(O)c2)cc1` [RESVERATROL 4'-METHYL ETHER]?
**A.** viability at 12.5 µM [1]: 87%; Activity (Hepa 1c1c7 [2]): 1.14; Activity [10]: 2.49

**Q.** What does the source list for `COc1ccc(/C=C\c2ccccc2OC)cc1`?
**A.** viability at 1 µM [6]: 56%; Activity (Hepa 1c1c7 [7]): < 1

**Q.** What does the source list for `Oc1ccc(/C=C/c2cc(O)cc(O)c2)cc1` [RESVERATROL]?
**A.** viability at 12.5 µM [1]: 80%; Activity (Hepa 1c1c7 [2]): 1.24; fold induction (Hepa 1c1c7c1 [3]): 1.16; Activity (Hepa 1c1c7 [11]): 1.5; Activity [10]: 2.74; viability at 25 µM [12]: 55%

**Q.** Which viability at 1 µM [6] does the source give for `COc1ccc(/C=C/c2ccc(OC)c(OC)c2)cc1` here?
**A.** Its viability at 1 µM is 100%.

**Q.** What about the Activity (Hepa 1c1c7 [7]) of the same compound?
**A.** Its Activity is < 1.

**Q.** With `COc1ccc(/C=C/c2cccc(OC)c2)cc1` as the compound, how does the viability at 12.5 µM [1] read?
**A.** The viability at 12.5 µM was 90%.

**Q.** What about the Activity (Hepa 1c1c7 [2]) of the same compound?
**A.** Its Activity is 1.44.

**Q.** What about the fold induction (Hepa 1c1c7c1 [3]) of the same compound?
**A.** Its fold induction is < 1.

**Q.** What does the source list for `COc1ccc(/C=C\c2cccc(O)c2)cc1`?
**A.** viability at 5 µM [13]: 90%; Activity (Hepa 1c1c7 [14]): < 1; Activity [10]: 1.04

**Q.** Which viability at 5 µM [13] does the source give for `COc1ccc(/C=C\c2ccc(OC)c(O)c2)cc1` here?
**A.** Its viability at 5 µM is 75%.

**Q.** What about the Activity (Hepa 1c1c7 [14]) of the same compound?
**A.** The Activity was < 1.

**Q.** And the Activity [10]?
**A.** The Activity was 1.11.

**Q.** Which viability at 1 µM [6] does the source give for `COc1ccc(/C=C\c2cccc(OC)c2)cc1` here?
**A.** The viability at 1 µM was 92%.

**Q.** What about the Activity (Hepa 1c1c7 [7]) of the same compound?
**A.** The Activity was < 1.

**Q.** What does the source list for `COc1ccc(/C=C/c2ccccc2O)cc1` [2-hydroxy-4'-methoxystilbene]?
**A.** viability at 12.5 µM [1]: 80%; Activity (Hepa 1c1c7 [2]): 1.13

**Q.** Which viability at 12.5 µM [1] does the source give for `COc1ccc(/C=C\c2ccc(OC)cc2)cc1` here?
**A.** The viability at 12.5 µM was 64%.

**Q.** And the Activity (Hepa 1c1c7 [2])?
**A.** The Activity was 1.06.
